Screens: PubChem BioAssay, several laboratories
This is a sample that favours compounds with a hit; in the whole collection about 3% have one here.
BB579 growth dn: growth inhibitors of yeast BB579 in restrictive medium, primary screen, yeast lifespan-shortening project, S. cerevisiae; OD615, 48 h; inhibition, % at 10 µM; 140,000 tested, 0.51% active; AID 804, 2007;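 active = inhibition above a set limit, 3 SD over the mean compound inhibition, cut at about 44% in these data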
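Detection: OD615 turbidity measurement; Material: Saccharomyces cerevisiae DeaD strain BB579, replicative lifespan model yeast; Timing: 48 h exposure, 30 °C; Doses: single 10 µM dose; Medium: CSMM-D restrictive synthetic medium containing dextrose (glucose); Controls: amphotericin B at 10 µg/mL as positive control.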
Measles CPE: compounds protecting cells from measles virus cytopathic effect, primary screen, measles RdRp inhibitor project, single point, MLSMR library, absorbance | Measles virus-infected cells, CPE protection | protection (pct of control), % at 4 µM | 140,000 tested, 1.5% active | AID 841, 2007; in the data active = protection mostly above about 24%, no sharp cut-off; inactive = mostly below about 26%
sEH activator: soluble epoxide hydrolase activators, primary screen, biochemical, human sEH | activation, % at 2 µM | purified human sEH enzymatic activity, activator screen | Bifunctional epoxide hydrolase 2 (Homo sapiens), P34913 | 91,000 tested, 0.04% active; in the data active = activation above about 37%
Target sequence (P34913 whole entry, looked up): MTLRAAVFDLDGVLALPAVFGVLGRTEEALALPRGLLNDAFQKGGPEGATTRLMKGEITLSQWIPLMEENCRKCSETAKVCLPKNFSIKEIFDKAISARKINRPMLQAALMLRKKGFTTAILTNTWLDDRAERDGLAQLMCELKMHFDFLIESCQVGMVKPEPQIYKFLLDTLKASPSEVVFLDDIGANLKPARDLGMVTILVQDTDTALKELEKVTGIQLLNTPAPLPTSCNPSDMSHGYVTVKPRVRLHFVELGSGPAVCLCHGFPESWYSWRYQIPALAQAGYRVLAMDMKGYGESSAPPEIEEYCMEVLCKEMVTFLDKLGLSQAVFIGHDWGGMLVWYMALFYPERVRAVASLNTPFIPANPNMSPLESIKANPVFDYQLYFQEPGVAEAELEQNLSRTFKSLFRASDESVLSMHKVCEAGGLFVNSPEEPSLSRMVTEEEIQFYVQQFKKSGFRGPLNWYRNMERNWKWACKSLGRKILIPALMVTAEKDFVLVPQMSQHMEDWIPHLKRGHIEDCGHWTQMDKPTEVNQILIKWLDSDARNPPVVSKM
Yeast lifespan up: compounds extending yeast replicative lifespan, primary screen, S. cerevisiae, OD615; inhibition of the nicotinamide effect, % at 10 µM; S. cerevisiae growth with nicotinamide; deaD strain in restrictive glucose medium; 130,000 tested, 0.68% active;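 active = inhibition above a set limit, placed 3 SD over the median of all compounds, cut at about 26% in these data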;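 note: 0% = nicotinamide-treated wells and 100% = cells grown without nicotinamide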
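Buffer or medium: CSMM-D glucose medium, restrictive; test system: modified budding yeast, DeaD strain; compound: single dose 10 µM compound, 0.25% DMSO; schedule: culture preincubation 4 h, compound exposure 48 h, both 30 °C; detection: optical density (absorbance) at 615 nm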
sEH inhibitor: soluble epoxide hydrolase inhibitors, primary screen, biochemical, human sEH. Bifunctional epoxide hydrolase 2 (Homo sapiens), P34913. recombinant human sEH enzymatic activity assay. inhibition, % at 2 µM. 91,000 tested, 0.34% active; in the data active = inhibition above about 80%
SDO1 yeast rescue: growth rescue of sdo1-depleted yeast, primary screen, S. cerevisiae, bone marrow failure model. AID 817, 2007. 140,000 tested, 0.21% active. z-score at 10 µM. S. cerevisiae sdo1-depleted JHY4D growth rescue, OD600 30 h; stronger effect = higher value; pdr5 snq2 efflux-pump mutant strain;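 active = z-score above 3 at both the 24 hr and the 30 hr optical density reads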;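 note: z-score against mean and SD of all compound wells on the same plate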
Numbers without * were called inactive; · = not tested or not shown; [ ] = remark or other dose.

SMILES	BB579 growth dn	Measles CPE	sEH activator	Yeast lifespan up	sEH inhibitor	SDO1 yeast rescue
CSc1ccc(/C=C(\C#N)C(=O)NC2CCCCC2C)cc1 (stereo not drawn)	-60	4	·	9	·	-1.8
COc1ccc(C2(C(=O)Nc3ccccc3)CCOCC2)cc1	-4	10	·	0	·	0
COCCn1c(-c2cccc([N+](=O)[O-])c2)nc2c1c(=O)[nH]c(=O)n2Cc1ccccc1	-28	27*	·	3	·	-0.25
C=CCO/N=C/C1C(=O)CC(C)(C)CC1=O	-12	11	·	39*	·	0.07
CCOC(=O)c1cc(CC)sc1/N=C/c1c(O)ccc2ccccc12	-6	6	·	32*	·	-0.64
OC(CNCCc1ccc(C(F)(F)F)cc1)COc1ccc2ccccc2c1 (stereo not drawn)	63*	0	·	-10	·	-2
Clc1ccc(COc2ccccc2CNCc2cccnc2)cc1	-14	2	-1	49*	0	0.77
CN(C)Cc1ccccc1Sc1ccc(O)cc1O	-9	7	·	5	·	0.24
CCCC(=O)NC(c1cccs1)c1cc([N+](=O)[O-])c2cccnc2c1O (stereo not drawn)	47*	15	·	-2	·	0.07
CC(=O)Nc1cccc(-c2csc(NCc3ccco3)n2)c1	-50	27*	9	-7	-10	0.59
Cc1cc(N2CCC(C)CC2)nc(NCc2ccccc2)n1	-55	5	·	1	·	-1.8
COC(=O)c1cc(Br)c(=O)n(Cc2ccncc2)c1	-30	25	2	0	-1	0.84
CC(=O)c1c(C(C)=O)c(C)n(C2CCCCC2)c1C	-22	18	-19	·	23	1.9
O=C(Nc1nc(-c2cccs2)cs1)c1cccc(S(=O)(=O)N2CCCCC2)c1	-34	32*	-4	-11	3	-1.4
CC(NS(=O)(=O)c1ccccc1)C(c1cccs1)N1CCN(c2ccccc2)CC1 (stereo not drawn)	-32	2	·	-5	·	-1.1
O=C(C(Cl)Cl)N1c2ccccc2OCC1c1ccccc1 (stereo not drawn)	1	13	-3	-4	5	-0.89
Cc1cc(O)c(/C=N/Nc2cccc(Cl)c2)c(=O)o1	98*	6	9	-26	-8	-1.3
Cn1c(=O)c2c(nc(NC3CCCCC3)n2CC(O)COc2ccccc2)n(C)c1=O (stereo not drawn)	-33	5	15	-5	-13	-0.9
CCN(CC)S(=O)(=O)c1cccc(C(=O)N[C@H](C(=O)O)C(C)C)c1	-16	18	-10	-8	5	0.66
CNC(=O)c1nn(-c2ccc(C)cc2)ccc1=O	-46	43*	5	-5	-3	0.18
CC(C)CC(=O)/C=C/n1c(=S)oc2ccccc21	-17	0	·	0	·	-0.42
CCN(Cc1ccccc1)S(=O)(=O)c1cc(C(=O)NC2CCCCCC2)ccc1OC	-40	2	·	2	·	-1.1
Oc1ccc(N=Nc2cccc(Cl)c2)cc1C=Nc1ccc(N2CCOCC2)cc1	79*	15	·	-7	·	-1.1
CCOc1ccc(/C(O)=C2/C(=O)C(=O)N(CC3CCCO3)C2c2ccc(C)o2)cc1 (stereo not drawn)	5	46*	1	6	-1	0.49
COc1ccc(OCC(O)CN2CCN(c3ncccn3)CC2)cc1 (stereo not drawn)	-1	5	·	6	·	0.35
SMILES	BB579 growth dn	Measles CPE	sEH activator	Yeast lifespan up	sEH inhibitor	SDO1 yeast rescue
O=C(O)c1c[nH]c(=S)n1-c1ccc(F)cc1	-33	6	6	103*	-8	-0.3
COC(=O)C1=C(C(=O)OC)SC(=C2C(=S)C(C)(C)N(C(=O)C3CC3)c3ccccc32)S1	-51	6	-6	1	8	-0.07
COc1ccc2nc(NC(=S)N(C)C)sc2c1	65*	5	-10	-11	9	-1.3
C=C(C)CN(CC)C(=O)COc1ccc(S(=O)(=O)Nc2ccc(OC)cc2)cc1	3	8	1	108*	-2	0.58
COc1ccc(C2CC(=O)C(C=NCCN3CCN(C(C)=O)CC3)=C(O)C2)cc1 (stereo not drawn)	-34	3	5	·	-5	0.56
CCc1ccc(OCC(=O)Nc2cccc3c2CCCC3)cc1	-17	21	·	-2	·	-0.7
Cc1c(CCO)c(=O)n(-c2ccccc2)n1S(=O)(=O)c1ccc(Cl)cc1	-23	4	3	-6	-1	0.72
C=CCn1c(-c2ccc([N+](=O)[O-])cc2)n[nH]c1=S	-12	38*	·	-1	·	1.1
Fc1ccc(N/N=C/C=C/c2ccccc2)c(F)c1	-35	16	·	-7	·	-1.1
O=C(c1ccc(CNS(=O)(=O)c2ccccc2)cc1)N1CCN(Cc2ccccc2)CC1	-69	28*	8	-3	-9	-0.5
Cc1ccccc1-c1cc(C(=O)Nc2sc(C(=O)OC(C)C)c(C)c2C#N)c2ccccc2n1	-38	8	-9	1	11	-0.66
Cc1nc(N/N=C/c2ccccn2)sc1C	44*	1	·	-3	·	-2
CSCCC(NC(=O)c1cc([N+](=O)[O-])ccc1Cl)C(=O)O (stereo not drawn)	-5	12	·	0	·	0.92
CCc1cccc(CC)c1NC(=S)NCCc1c(C)[nH]c2ccc(C)cc12	32	11	·	-1	·	-1.5
Cc1ccccc1C(=O)N1CCN(c2ccc(NC(=O)CSc3ccc(Cl)cc3)cc2)CC1	-51	11	-85	-5	86*	-2.4
COc1ccc(OCCC(=O)OCc2c(C)noc2C)cc1	-41	35*	-11	-8	14	0.92
O=C(COC(=O)c1n[nH]c2ccccc12)NC(=O)NCc1ccco1	-29	25*	-11	-3	11	0.2
Cc1ccc(CNc2nc3ccccc3s2)s1	-38	4	-4	32*	8	-1.9
COc1cc(C(=O)OCCNC(=O)c2ccncc2)cc(OC)c1OC	-26	29	·	2	·	0.38
Cc1cc(NS(=O)(=O)c2ccc(Nc3nc(-c4sc(NC(=O)c5ccccc5)nc4C)cs3)cc2)no1	-42	4	-94	-3	94*	-2.1
CCn1c(CNc2ccc(Cl)cc2)nnc1SCc1ccccc1	-34	46*	-4	6	3	-2.8
O=Nc1c(O)n(Cc2ccc(Cl)c(Cl)c2)c2ccccc12	87*	21	4	-34	-4	-2.5
CCOc1ccc(C(=O)NCC(C)CN(C)C)cc1OCC (stereo not drawn)	-31	31*	12	-15	-8	0.42
O=C1NC(c2ccccn2)Nc2sc3c(c21)CCC3 (stereo not drawn)	75*	8	3	-8	-2	1
CC(C)(C(=O)c1ccccc1)/[N+]([O-])=C/c1ccc(Br)cc1	·	·	13	·	-10	·
